pIC50: −log10 of the molar value. Calls of active or inactive are those of the source. The calls are words filed in the database; no cut-off is given here.
Tests used:
[1] = Anticancer activity against human Molt4/C8 cells after 72 hrs; assay type: functional, cell-based; conditions: MOLT-4, 72 h
[2] = tested on: L1210; experiment: Anticancer activity against mouse L1210 cells after 48 hrs; assay type: functional, cell-based; conditions: L1210, 48 h
[3] = tested on: Mus musculus; experiment: Toxicity in mouse assessed as mortality at 30 to 300 mg/kg, ip after 0.5 to 4 hrs; assay type: organism-based; parameters: dose 30-300 mg/kg, route intraperitoneal; conditions: in vivo
Summary of the method: (§1)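 Mice dosed intraperitoneally at 30, 100 and 300 mg/kg; animals observed for deaths and neurological deficit at 0.5 and 4 h after injection.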

[4] = tested on: CCRF-CEM; experiment: Anticancer activity against human CEM cells after 72 hrs; assay type: functional, cell-based
[5] = tested on: Mus musculus; experiment: Neurotoxicity in mouse at 30 to 300 mg/kg, ip after 0.5 hrs by rotarod method; assay type: toxicity, organism-based; parameters: dose 30-300 mg/kg, route intraperitoneal; conditions: in vivo
Summary of the method: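 Mice given 30, 100 and 300 mg/kg by intraperitoneal injection; animals scored for mortality and neurotoxicity at 0.5 and 4 h after dosing.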

[6] = tested on: HCT-15; experiment: Anticancer activity against human HCT15 cells; assay type: functional, cell-based
[7] = tested on: RPMI-8226; experiment: Anticancer activity against human RPMI8226 cells; assay type: functional, cell-based
[8] = tested on: Mus musculus; experiment: Neurotoxicity in mouse at 30 to 300 mg/kg, ip after 0.5 to 4 hrs by rotarod method; assay type: toxicity, organism-based; parameters: dose 30-300 mg/kg, route intraperitoneal; conditions: in vivo; summary of the method: as §1
[9] = tested on: HCT-116; experiment: Anticancer activity against human HCT116 cells; assay type: functional, cell-based
[10] = tested on: COLO 205; experiment: Anticancer activity against human COLO205 cells; assay type: functional, cell-based
[11] = tested on: HL-60; experiment: Anticancer activity against human HL60 cells; assay type: functional, cell-based
[12] = tested on: HCC 2998; experiment: Anticancer activity against human HCC2998 cells; assay type: functional, cell-based
[13] = tested on: CCRF-CEM; experiment: Anticancer activity against human CCRF-CEM cells; assay type: functional, cell-based
[14] = tested on: K562; experiment: Anticancer activity against human K562 cells; assay type: functional, cell-based
[15] = tested on: HT-29; experiment: Anticancer activity against human HT-29 cells; assay type: functional, cell-based
[16] = tested on: SW-620; experiment: Anticancer activity against human SW620 cells; assay type: functional, cell-based
[17] = tested on: KM12; experiment: Anticancer activity against human KM12 cells; assay type: functional, cell-based
[18] = tested on: HSC-2; experiment: Cytotoxicity against human HSC2 cells after 48 hrs; assay type: functional; conditions: HSC-2, 48 h
[19] = tested on: HL-60; experiment: Selectivity index, ratio of average CC50 for normal human cell line to CC50 for human HL-60 cells
[20] = tested on: HSC-4; experiment: Cytotoxicity against human HSC4 cells after 48 hrs; assay type: functional; conditions: HSC-4, 48 h
[21] = tested on: HSC-4; experiment: Selectivity index, ratio of average CC50 for normal human cell line to CC50 for human HSC4 cells
[22] = Cytotoxicity against human HPC cells after 48 hrs; assay type: cell-based
[23] = Cytotoxicity against human HPLF cells after 48 hrs; assay type: cell-based
[24] = Cytotoxicity against human HGF cells after 48 hrs; assay type: cell-based
[25] = tested on: HSC-2; experiment: Selectivity index, ratio of average CC50 for normal human cell line to CC50 for human HSC2 cells
[26] = tested on: HSC-3; experiment: Selectivity index, ratio of average CC50 for normal human cell line to CC50 for human HSC3 cells
[27] = tested on: HL-60; experiment: Cytotoxicity against human HL60 cells after 48 hrs; assay type: functional; conditions: HL-60, 48 h
[28] = tested on: CCRF-CEM; experiment: Ratio of melphalan IC50 to compound IC50 for human CEM cells; assay type: functional
[29] = tested on: MOLT-4; experiment: Ratio of melphalan IC50 to compound IC50 for human Molt4/C8 cells; assay type: functional
[30] = tested on: HSC-3; experiment: Cytotoxicity against human HSC3 cells after 48 hrs; assay type: functional; conditions: HSC-3, 48 h
[31] = tested on: HL-60; experiment: Induction of mitochondrial pathway-dependent apoptosis in human HL60 cells assessed as DNA fragmentation at 0.5 to 8 uM after 6 hrs by agarose gel electrophoresis; assay type: functional, cell-based
Summary of the method: (§2)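 Cells exposed 6 h to a range of concentrations; a UV-irradiated comparison was given 1 min of UV. Treated and control cells were then held 3 h in regular culture medium, after which DNA was extracted and run on 2% agarose gel electrophoresis.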

[32] = tested on: HSC-2; experiment: Induction of mitochondrial pathway-dependent apoptosis in human HSC2 cells assessed as caspase 3 activation at 1 to 3 uM; assay type: functional, cell-based
Summary of the method: (§3)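 Caspase-3 activity measured in lysates of treated HL-60 and HSC-2 cells: 100 μg protein per assay, incubated 2 h with the substrate. Mean ± SD of three experiments.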

[33] = tested on: HL-60; experiment: Induction of mitochondrial pathway-dependent apoptosis in human HL60 cells assessed as caspase 3 activation at 1 to 3 uM; assay type: functional, cell-based; summary of the method: as §3
[34] = tested on: HSC-2; experiment: Induction of mitochondrial pathway-dependent apoptosis in human HSC2 cells assessed as DNA fragmentation at 0.5 to 8 uM after 6 hrs by agarose gel electrophoresis; assay type: functional, cell-based; summary of the method: as §2
[35] = tested on: L1210; experiment: Ratio of melphalan IC50 to compound IC50 for mouse L1210 cells; assay type: functional
[36] = tested on: Rattus norvegicus; experiment: Neurotoxicity in rat at 50 mg/kg, po measured upto 4 hrs by rotarod method; assay type: toxicity, organism-based; parameters: dose 50 mg/kg, route oral; conditions: in vivo
Summary of the method: (§4)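 Rats given a single oral dose of 50 mg/kg; monitored intermittently over 4 h for fatalities and neurological deficit.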

[37] = tested on: Rattus norvegicus; experiment: Toxicity in rat assessed as mortality at 50 mg/kg, po measured upto 4 hrs; assay type: organism-based; parameters: dose 50 mg/kg, route oral; conditions: in vivo; summary of the method: as §4

COc1ccc(/C=C2\CN(C(=O)CCSCCS)C/C(=C\c3ccc(OC)cc3)C2=O)cc1
pIC50 [1]: 5.56
pIC50 [2]: 4.96
Activity [3]: Non-toxic
pIC50 [4]: 5.49
Activity [5]: Toxic

O=C1/C(=C/c2ccccc2)CN(C(=O)CCSCCS(=O)(=O)O)C/C1=C\c1ccccc1
pIC50 [1]: 3.84
pIC50 [2]: 3.63
Activity [3]: Non-toxic
pIC50 [4]: 3.90
Activity [5]: Toxic

O=C1/C(=C/c2ccc(Cl)cc2)CN(C(=O)CCSCCS(=O)(=O)O)C/C1=C\c1ccc(Cl)cc1
pIC50 [6]: 4.52
pIC50 [7]: 4.74
pIC50 [1]: 4.45
pIC50 [2]: 4.00
Activity [8]: Non-toxic
pIC50 [9]: 4.55
pIC50 [10]: 4.62
Activity [3]: Non-toxic
pIC50 [11]: 4.59
pIC50 [12]: 4.65
pIC50 [13]: 5.03
pIC50 [14]: 4.55
pIC50 [15]: 4.60
pIC50 [4]: 4.38
pIC50 [16]: 4.53
pIC50 [17]: 4.60

O=C1/C(=C/c2ccccc2)CN(C(=O)CCSCCO)C/C1=C\c1ccccc1
CC50 [18]: 1.6 µM
Ratio [19]: 8.7
pIC50 [1]: 6.18
pIC50 [2]: 5.42
CC50 [20]: 1.3 µM
Ratio [21]: 11.3
CC50 at 48 h [22]: 14 µM
CC50 at 48 h [23]: 13 µM
CC50 at 48 h [24]: 17 µM
Ratio [25]: 9.2
Ratio [26]: 5.3
CC50 [27]: 1.7 µM
Ratio IC50 [28]: 4.3
pIC50 [4]: 6.24
Ratio IC50 [29]: 4.9
CC50 [30]: 2.8 µM

O=C1/C(=C/c2ccc(Cl)cc2)CN(C(=O)CCSCCO)C/C1=C\c1ccc(Cl)cc1
CC50 [18]: 0.47 µM
pIC50 [6]: 6.59
pIC50 [7]: 7.10
Ratio [19]: 8
pIC50 [1]: 6.38
pIC50 [2]: 5.19
Activity [8]: Non-toxic
CC50 [20]: 0.51 µM
pIC50 [9]: 6.77
Ratio [21]: 15.8
pIC50 [10]: 6.34
Activity [31]: Active
CC50 at 48 h [22]: 7.2 µM
Activity [3]: Non-toxic
pIC50 [11]: 6.49
Activity [32]: Active
pIC50 [12]: 5.96
CC50 at 48 h [23]: 8.6 µM
CC50 at 48 h [24]: 8.3 µM
Activity [33]: Active
pIC50 [13]: 6.68
Activity [34]: Active
Ratio [25]: 17.1
Ratio [26]: 8.3
Ratio IC50 [35]: 43
CC50 [27]: 1 µM
pIC50 [14]: 7.00
pIC50 [15]: 6.59
Ratio IC50 [28]: 3.6
pIC50 [4]: 6.16
Ratio IC50 [29]: 7.6
pIC50 [16]: 6.77
CC50 [30]: 0.97 µM
pIC50 [17]: 6.72

COc1ccc(/C=C2\CN(C(=O)CCSCCO)C/C(=C\c3ccc(OC)cc3)C2=O)cc1
CC50 [18]: 2.41 µM
pIC50 [6]: 5.66
pIC50 [7]: 6.48
Ratio [19]: 4.9
pIC50 [1]: 5.78
pIC50 [2]: 4.71
Activity [8]: Non-toxic
CC50 [20]: 2.4 µM
pIC50 [9]: 5.82
Ratio [21]: 6.5
pIC50 [10]: 5.60
CC50 at 48 h [22]: 14 µM
Activity [3]: Non-toxic
pIC50 [11]: 5.77
pIC50 [12]: 5.70
CC50 at 48 h [23]: 16 µM
CC50 at 48 h [24]: 17 µM
pIC50 [13]: 6.33
Ratio [25]: 6.5
Ratio [26]: 4.8
Ratio IC50 [35]: 6.6
CC50 [27]: 3.2 µM
pIC50 [14]: 5.54
pIC50 [15]: 5.62
Ratio IC50 [28]: 6.6
pIC50 [4]: 5.45
Ratio IC50 [29]: 2
pIC50 [16]: 5.67
CC50 [30]: 3.3 µM
pIC50 [17]: 5.70

Cc1ccc(/C=C2\CN(C(=O)CCSCCO)C/C(=C\c3ccc(C)cc3)C2=O)cc1
CC50 [18]: 0.89 µM
Ratio [19]: 4
pIC50 [1]: 5.73
pIC50 [2]: 5.23
Activity [8]: Non-toxic
CC50 [20]: 1.2 µM
Ratio [21]: 6.9
CC50 at 48 h [22]: 7.5 µM
Activity [3]: Non-toxic
CC50 at 48 h [23]: 8.4 µM
CC50 at 48 h [24]: 9.1 µM
Ratio [25]: 9.4
Ratio [26]: 4.9
CC50 [27]: 2.1 µM
Activity [36]: Non-toxic
Ratio IC50 [28]: 2.3
pIC50 [4]: 5.96
Activity [37]: Non-toxic
CC50 [30]: 1.7 µM

From ChEMBL document CHEMBL1772966, “3,5-Bis(benzylidene)-1-[3-(2-hydroxyethylthio)propanoyl]piperidin-4-ones: a novel cluster of potent tumor-selective cytotoxins” (J Med Chem, 2011)
